Assay results: ChEMBL document CHEMBL4014343 (J Med Chem, 2017)
Activity calls are given as the source filed them. No cut-off for these calls is given here.

Assays:
MCF7 [1] = test: Cell cycle arrest in human MCF7 cells assessed as accumulation at G2/M phase up to 1 uM after 24 to 48 hrs by propidium iodide staining based FACS analysis; type: functional
Summary of the method: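 MCF7 cells grown 24 h in DMEM with 10% FBS and 1% PS, then exposed to 1 μM for 24 and 48 h. Pellets fixed in 70% ethanol for at least 24 h, washed twice in ice-cold PBS, treated with RNase A (50 μg/mL, 1 h, 37 °C), stained with PI (50 μg/mL, 5 min), and DNA content read by FACS.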

HOP-62 = test: Growth inhibition of human HOP62 cells incubated for 48 hrs by sulforhodamine B assay; type: functional, cell-based
[2] = molecular target: Cyclin-dependent kinase 4/cyclin D1 (Homo sapiens) (UniProt P11802+P24385); test: Inhibition of recombinant human N-terminal GST-tagged CDK4 (S4 to E303 residues)/Cyclin D1 (Q4 to I295 residues) expressed in sf9 cells at 1 uM using RB-CTF as substrate by filter binding assay
Summary of the method: (§1)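 Single-point profiling at 1 μM in a 22-kinase panel, performed externally by ProQinase; activity read as residual percent of control.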

K562 = test: Growth inhibition of human K562 cells incubated for 48 hrs by sulforhodamine B assay; type: functional, cell-based
EKVX = test: Growth inhibition of human EKVX cells incubated for 48 hrs by sulforhodamine B assay; type: functional, cell-based
SF-295 = test: Growth inhibition of human SF295 cells incubated for 48 hrs by sulforhodamine B assay; type: functional, cell-based
HCC 2998 = test: Growth inhibition of human HCC2998 cells incubated for 48 hrs by sulforhodamine B assay; type: functional, cell-based
DU-145 = test: Growth inhibition of human DU145 cells incubated for 48 hrs by sulforhodamine B assay; type: functional, cell-based
[3] = molecular target: Glycogen synthase kinase-3 beta (Homo sapiens, UniProt P49841); test: Inhibition of human N-terminal GST/His6-tagged GSK3beta (M1 to T420 residues) expressed in baculovirus infected sf9 cells at 1 uM using RBER-IRStide as substrate by filter binding assay; summary of the method: as §1
LOX IMVI = test: Growth inhibition of human LOXIMVI cells incubated for 48 hrs by sulforhodamine B assay; type: functional, cell-based
OVCAR-5 = test: Growth inhibition of human OVCAR5 cells incubated for 48 hrs by sulforhodamine B assay; type: functional, cell-based
MCF7 [4] = test: Induction of apoptosis in human MCF7 cells assessed as PARP cleavage after 6 hrs by immunoblot analysis; type: functional, cell-based
Summary of the method: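 MCF7 in DMEM/10% FBS for 24 h, then treated 6 h; 0.1% DMSO as non-treated, Src inhibitor (10 μM) as positive control. Lysates (40 μg protein) on 10% SDS-PAGE, immunoblotted for PARP cleavage with ECL detection; β-actin loading control.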

CAKI-1 = test: Growth inhibition of human Caki1 cells incubated for 48 hrs by sulforhodamine B assay; type: functional, cell-based
OVCAR-8 = test: Growth inhibition of human OVCAR8 cells incubated for 48 hrs by sulforhodamine B assay; type: functional, cell-based
OVCAR-3 = test: Growth inhibition of human OVCAR3 cells incubated for 48 hrs by sulforhodamine B assay; type: functional, cell-based
[5] = molecular target: T1, Insulin-like growth factor 1 receptor (Homo sapiens, UniProt P08069); test: Inhibition of IGF1R in human MCF7 cells assessed as reduction in Akt phosphorylation at Ser473 residue at 1 uM after 15 mins by immunoblot analysis; type: cell-based
Summary of the method: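 MCF7 exposed to 1 μM and harvested at 15 min, 30 min, 1, 4 and 6 h; lysates immunoblotted with p-Akt (S473) antibody.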

HCT-116 = test: Growth inhibition of human HCT116 cells incubated for 48 hrs by sulforhodamine B assay; type: functional, cell-based
SNB-19 = test: Growth inhibition of human SNB19 cells incubated for 48 hrs by sulforhodamine B assay; type: functional, cell-based
[6] = molecular target: T1, Insulin-like growth factor 1 receptor; test: Inhibition of IGF1R in human MCF7 cells assessed as reduction in Akt phosphorylation at Ser473 residue after 24 hrs by immunoblot analysis; type: cell-based
Summary of the method: (§2)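 Cells in their medium with 10% FBS exposed to rising concentrations for 24 h; whole-cell lysates immunoblotted for p-Akt (S473) and total Akt; PI3K inhibitor at 10 μM as positive control.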

SK-MEL-2 = test: Growth inhibition of human SK-MEL-2 cells incubated for 48 hrs by sulforhodamine B assay; type: functional, cell-based
[7] = molecular target: Cyclin-dependent kinase 1/cyclin B1 (Homo sapiens) (UniProt P06493+P14635); test: Inhibition of recombinant human N-terminal GST/His6-tagged CDK1 (M1 to M297 residues)/Cyclin B1 (M1 to V433 residues) expressed in sf9 cells at 1 uM using RB-CTF as substrate by filter binding assay; summary of the method: as §1
UO-31 = test: Growth inhibition of human UO31 cells incubated for 48 hrs by sulforhodamine B assay; type: functional, cell-based
Summary of the method: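 NCI-60 panel growth inhibition, run by the U.S. National Cancer Institute; GI50 values are means of two test series.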

SF-268 = test: Growth inhibition of human SF268 cells incubated for 48 hrs by sulforhodamine B assay; type: functional, cell-based
[8] = molecular target: Cyclin-dependent kinase 5/CDK5 activator 1 (Homo sapiens) (UniProt Q00535+Q15078); test: Inhibition of recombinant human N-terminal GST-tagged CDK5 (M1 to P292 residues)/p35NCK (M1 to R307 residues) expressed in baculovirus infected sf9 cells at 1 uM using RB-CTF as substrate by filter binding assay; summary of the method: as §1
HL-60(TB) = test: Growth inhibition of human HL-60(TB) cells incubated for 48 hrs by sulforhodamine B assay; type: functional, cell-based
SK-MEL-5 = test: Growth inhibition of human SK-MEL-5 cells incubated for 48 hrs by sulforhodamine B assay; type: functional, cell-based
CCRF-CEM = test: Growth inhibition of human CCRF-CEM cells incubated for 48 hrs by sulforhodamine B assay; type: functional, cell-based
[9] = molecular target: Cyclin-dependent kinase 2/cyclin E1 (Homo sapiens) (UniProt P24864+P24941); test: Inhibition of recombinant human N-terminal GST-tagged CDK2 (M1 to L298 residues)/Cyclin E1 (M1 to A395 residues) expressed in sf9 cells at 1 uM using RB-CTF as substrate by filter binding assay; summary of the method: as §1
NCI-H522 = test: Growth inhibition of human NCI-H522 cells incubated for 48 hrs by sulforhodamine B assay; type: functional, cell-based
NCI-H322M = test: Growth inhibition of human NCI-H322M cells incubated for 48 hrs by sulforhodamine B assay; type: functional, cell-based
[10] = molecular target: T1, Insulin-like growth factor 1 receptor; test: Inhibition of IGF1R in human HeLa cells assessed as reduction in Akt phosphorylation at Ser473 residue after 24 hrs by immunoblot analysis; type: cell-based; summary of the method: as §2
Hs-578T = test: Growth inhibition of human Hs 578T cells incubated for 48 hrs by sulforhodamine B assay; type: functional, cell-based
[11] = molecular target: CDK2/Cyclin A2 (Homo sapiens) (UniProt P24941+P20248); test: Inhibition of recombinant human N-terminal GST-tagged CDK2 (M1 to L298 residues)/Cyclin A2 (M1 to L432 residues) expressed in baculovirus infected sf9 cells at 1 uM using Histone H1 as substrate by filter binding assay; summary of the method: as §1
MDA-MB-435 = test: Growth inhibition of human MDA-MB-435 cells incubated for 48 hrs by sulforhodamine B assay; type: functional, cell-based

Compound: CN1CCN(CCO/N=C2/C(=C3/C(=O)Nc4ccccc43)Nc3ccccc32)CC1
- Activity (MCF7 [1]): Active
- growth inhibition (GI) (HOP-62): Active
- inhibition [2]: inactive
- growth inhibition (GI) (K562): Active
- growth inhibition (GI) (EKVX): Active
- growth inhibition (GI) (SF-295): Active
- growth inhibition (GI) (HCC 2998): Active
- growth inhibition (GI) (DU-145): Active
- inhibition [3]: inactive
- growth inhibition (GI) (LOX IMVI): Active
- growth inhibition (GI) (OVCAR-5): Active
- Activity (MCF7 [4]): Active
- growth inhibition (GI) (CAKI-1): Active
- growth inhibition (GI) (OVCAR-8): Active
- growth inhibition (GI) (OVCAR-3): Active
- inhibition [5]: Active
- growth inhibition (GI) (HCT-116): Active
- growth inhibition (GI) (SNB-19): Active
- inhibition [6]: Dose-dependent effect
- growth inhibition (GI) (SK-MEL-2): Active
- inhibition [7]: inactive
- growth inhibition (GI) (UO-31): Active
- growth inhibition (GI) (SF-268): Active
- inhibition [8]: inactive
- growth inhibition (GI) (HL-60(TB)): Active
- growth inhibition (GI) (SK-MEL-5): Active
- growth inhibition (GI) (CCRF-CEM): Active
- inhibition [9]: inactive
- growth inhibition (GI) (NCI-H522): Active
- growth inhibition (GI) (NCI-H322M): Active
- inhibition [10]: Dose-dependent effect
- growth inhibition (GI) (Hs-578T): Active
- inhibition [11]: inactive
- growth inhibition (GI) (MDA-MB-435): Active
